Source: PMC12804367 (ESMO Open, 2025)
Where “and” joins values, the source holds several entries; their conditions need not be identical. Equal values may be shown once. Entries after “also recorded” stand apart in the source; their conditions may differ. Read-outs that look alike come from different tables or passages of the source. Marks after values point to notes of the source that are not given here.

Tests used:
[1] = tested on: patients with advanced or metastatic solid tumors; test: Safety, tolerability and DLTs; format: in vivo, human
Method in brief: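 3 + 3 escalation starting at 16 mg/day once daily or 24 mg/day intermittent (4 days on/3 days off) in 21-day cycles. AEs graded by CTCAE v5.0. DLTs were selected lab abnormalities or AEs at least possibly drug-related during cycle 1, assessed in patients with a DLT or ≥80% of planned doses taken.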

Plasma pharmacokinetics = format: in vivo, human
Method in brief: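 Dose-escalation patients had blood drawn predose and 0.5, 1, 2, 3, 4, 6 and 24 h post-dose on cycle 1 day 1, and on cycle 1 day 8 for once-daily dosing only. Plasma parameters came from noncompartmental analysis in patients with evaluable plasma concentration data. Values are geometric means with geometric CV%, plus day 8/day 1 accumulation ratios of Cmax and AUC0-24.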

[2] = tested on: advanced or metastatic solid tumors; test: Antitumor activity per RECIST v1.1; format: in vivo, human
Method in brief: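 Open-label, single-arm, 3 + 3 dose-escalation lead-in. Adults with advanced or metastatic solid tumors that had progressed on standard therapy and had ≥1 lesion per RECIST v1.1. Test compound given once daily (16 or 20 mg) or 4 days on/3 days off (24 or 28 mg) in 21-day cycles until progression or toxicity. Response, DCR and PFS were assessed in all dosed patients, with 95% CI.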

[3] = tested on: patients with advanced solid tumors; details: all patients; cited from earlier work
[4] = Japanese phase I study; cited from earlier work
advanced solid tumors = details: cited from earlier work
[5] = tested on: refractory gastrointestinal cancers / advanced solid tumors; details: cited from earlier work
kinases = details: cited from earlier work
[6] = dose escalation o.d. 20 mg (n = 6)
[7] = dose escalation o.d. total (n = 9), any grade
[8] = dose escalation o.d. total (n = 9), grade ≥3
[9] = two intermittent dosing groups (n = 7)
[10] = cycle 1 day 1, 16 mg o.d., individual values (N = 2)
[11] = cycle 1 day 1, 20 mg o.d., N = 6, geometric mean (CV%)
[12] = cycle 1 day 1, 24 mg intermittent, N = 4, geometric mean (CV%)
[13] = cycle 1 day 1, 28 mg intermittent, N = 3, geometric mean (CV%)
[14] = cycle 1 day 8, 16 mg o.d., N = 3, geometric mean (CV%)
[15] = cycle 1 day 8, 20 mg o.d., N = 6, geometric mean (CV%)
[16] = one patient, germline PTEN mutation, metaplastic breast cancer, 20 mg o.d.

C[C@]1(O)C[C@@](N)(c2ccc(-c3nc4n(c3-c3ccccc3)COc3ccncc3-4)cc2)C1 [TAS-117]
TRAE: Hyperglycemia [1, 6]: 1 (16.7) n (%)
TRAE: Nausea [1, 6]: 1 (16.7) n (%)
TRAE: Pruritus [1, 6]: 1 (16.7) n (%)
TRAE: Rash [1, 6]: 4 (66.7) n (%)
TRAE: Rash maculopapular [1, 6]: 1 (16.7) n (%)
Patients with any TRAE [1, 7]: 8 (88.9) n (%)
TRAE: Decreased appetite [1, 7]: 1 (11.1) n (%)
TRAE: Diarrhea [1, 7]: 2 (22.2) n (%)
TRAE: Fatigue [1, 7]: 2 (22.2) n (%)
TRAE: Hyperglycemia [1, 7]: 2 (22.2) n (%)
TRAE: Nausea [1, 7]: 1 (11.1) n (%)
TRAE: Pruritus [1, 7]: 1 (11.1) n (%)
TRAE: Rash [1, 7]: 6 (66.7) n (%)
TRAE: Rash maculopapular [1, 7]: 1 (11.1) n (%)
Patients with any TRAE [1, 8]: 5 (55.6) n (%)
TRAE: Fatigue [1, 8]: 1 (11.1) n (%)
TRAE: Rash [1, 8]: 2 (22.2) n (%)
TRAE: Rash maculopapular [1, 8]: 1 (11.1) n (%)
Patients who experienced a DLT ([1]; dose-escalation part, assessable patients (n = 16), cycle 1): three
TEAEs leading to death ([1]; either dosing regimen): No TEAEs leading to death
Patients with dose interruption due to an AE ([1]; intermittent dosing groups): 57.1%
Patients with dose reductions due to an AE ([1]; intermittent dosing groups): 42.9%
Patients with treatment discontinued due to a TRAE ([1]; intermittent dosing groups, grade 3 skin exfoliation at 28 mg): 14.3%
Patients with treatment-related serious AEs ([1]; o.d. dosing groups, all at 20 mg o.d.): three
Patients with AEs leading to dose interruptions ([1]; o.d. dosing regimen): 66.7%
Patients with AEs leading to dose reductions ([1]; o.d. dosing regimen): 0%
TRAE: Diarrhea ([1]; o.d. dosing regimen (n = 9)): 22.2%
TRAE: Fatigue ([1]; o.d. dosing regimen (n = 9)): 22.2%
TRAE: Hyperglycemia ([1]; o.d. dosing regimen (n = 9)): 22.2%
TRAE: Rash ([1]; o.d. dosing regimen (n = 9)): 66.7%
Grade ≥3 TRAE: stomatitis [1, 9]: 28.6%
Grade ≥3 TRAEs [1, 9]: 42.9%
TRAE: Decreased appetite [1, 9]: 28.6%
TRAE: Fatigue [1, 9]: 57.1%
TRAE: Hyperglycemia [1, 9]: 42.9%
TRAE: Pruritus [1, 9]: 57.1%
TRAE: Rash [1, 9]: 57.1%
TRAE: Stomatitis [1, 9]: 42.9%
Total exposure per week, 16 mg o.d. compared with 24-mg intermittent dosing (Plasma pharmacokinetics; 16 mg o.d.): higher total exposure per week
AUC0-24 (Plasma pharmacokinetics; [10]): 180.7 ng·h/mL and 244.3 ng·h/mL
AUC0-last (Plasma pharmacokinetics; [10]): 180.7 ng·h/mL and 244.3 ng·h/mL
Cmax (Plasma pharmacokinetics; [10]): 12.8 ng/mL and 14.5 ng/mL
Tmax (Plasma pharmacokinetics; [10]): 3.05 h and 20.88 h
AUC0-24 (Plasma pharmacokinetics; [11]): 333 (34.7) ng·h/ml
AUC0-last (Plasma pharmacokinetics; [11]): 333 (34.7) ng·h/ml
Cmax (Plasma pharmacokinetics; [11]): 21.5 (29.2) ng/ml
Tmax (Plasma pharmacokinetics; cycle 1 day 1, 20 mg o.d., N = 6, median (range)): 2.06 (1.15-6.42) h
AUC0-24 (Plasma pharmacokinetics; [12]): 412.8 (30.6) ng·h/ml
AUC0-last (Plasma pharmacokinetics; [12]): 290.5 (86) ng·h/ml
Cmax (Plasma pharmacokinetics; [12]): 23.2 (33.9) ng/ml
Tmax (Plasma pharmacokinetics; cycle 1 day 1, 24 mg intermittent, N = 4, median (range)): 2 (1.98-3.65) h
AUC0-last (Plasma pharmacokinetics; [13]): 426.3 (180.7) ng·h/ml
Cmax (Plasma pharmacokinetics; [13]): 48.1 (35.9) ng/ml
Tmax (Plasma pharmacokinetics; cycle 1 day 1, 28 mg intermittent, N = 3, median (range)): 2 (0.92-5.65) h
AUC0-24 (Plasma pharmacokinetics; cycle 1 day 1, 28 mg intermittent, individual values (n = 2)): 754.4 ng·h/mL and 961.1 ng·h/mL
AUC0-last (Plasma pharmacokinetics; [14]): 231.7 (157.2) ng·h/ml
Cmax (Plasma pharmacokinetics; [14]): 33.3 (34.3) ng/ml
Tmax (Plasma pharmacokinetics; cycle 1 day 8, 16 mg o.d., N = 3, median (range)): 4.08 (2-5.5) h
AUC0-24 (Plasma pharmacokinetics; cycle 1 day 8, 16 mg o.d., individual value (n = 1)): 811.3 ^b ng·h/ml
AUC0-24 (Plasma pharmacokinetics; [15]): 924 (54.5) ng·h/ml
AUC0-last (Plasma pharmacokinetics; [15]): 924 (54.5) ng·h/ml
Cmax (Plasma pharmacokinetics; [15]): 60.1 (58.8) ng/ml
Tmax (Plasma pharmacokinetics; cycle 1 day 8, 20 mg o.d., N = 6, median (range)): 2.33 (1.02-5.58) h
Exposure versus dose (Plasma pharmacokinetics; dose range 16-28 mg, cycle 1 day 1 and day 8): generally increased with increasing doses; also recorded: dose-dependent increases
Median PFS ([2]; all cohorts, 95% CI 1.3-3.5 months): 2.7 months
DCR ([2]; all patients, 95% CI 18.4% to 67.1%): 41.2%
Patients with stable disease as best response ([2]; o.d. dosing, all at 20 mg): three
Best overall response [2, 16]: stable disease
Duration of stable disease / treatment, ongoing at data cut-off [2, 16]: 19.1 months
Duration of stable disease / treatment as of manuscript drafting ([2]; one patient, germline PTEN mutation, metaplastic breast cancer, ongoing): > 3 years
Objective response (RECIST v1.1, investigator assessment) ([2]; patients assessed, n = 15, dose escalation (all-comers)): None and no patients having a confirmed response
Tolerability of 24-mg o.d. dose level [3]: intolerable skin toxicities
Accumulation of Cmax and AUC0-24 [4]: threefold to fourfold
Objective responses (advanced solid tumors; PIK3CA-mutant endometrial cancer, 1 out of 16 patients): 6.3%
Objective responses (advanced solid tumors; ovarian clear cell carcinoma, 3 out of 20 patients): 15%
Antitumor activity and safety (advanced solid tumors; patients with advanced solid tumors): preliminary antitumor activity and a manageable safety profile
Patients who achieved a partial response ([5]; PIK3CA-mutant ovarian cancer): 1 patient
Antitumor activity and toxicity ([5]; patients with refractory gastrointestinal cancers): limited antitumor activity and manageable toxicity
Off-target inhibition of kinases (kinases): no observed off-target inhibition of kinases
